Source: ChEMBL document CHEMBL4184225, “Discovery of selective 2,4-diaminoquinazoline toll-like receptor 7 (TLR 7) agonists” (Bioorg Med Chem Lett, 2018)

Columns and labels:
[1] = Tmax in Sprague-Dawley rat at 10 mg/kg, po; type: ADME, organism-based; conditions: in vivo
Summary of the method: (§1)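 Healthy male Sprague-Dawley rats given a single oral dose of 10 mg/kg. Portal vein plasma, systemic plasma and liver sampled. Cmax and Tmax determined, and AUC over 0–last. Liver/plasma ratio calculated from AUC(0-last).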

Cytochrome P450 2C8 = molecular target: T1, Cytochrome P450 2C8 (Homo sapiens, UniProt P10632); experiment: Inhibition of CYP2C8 (unknown origin); type: ADME
T1 sequence (P10632 whole entry): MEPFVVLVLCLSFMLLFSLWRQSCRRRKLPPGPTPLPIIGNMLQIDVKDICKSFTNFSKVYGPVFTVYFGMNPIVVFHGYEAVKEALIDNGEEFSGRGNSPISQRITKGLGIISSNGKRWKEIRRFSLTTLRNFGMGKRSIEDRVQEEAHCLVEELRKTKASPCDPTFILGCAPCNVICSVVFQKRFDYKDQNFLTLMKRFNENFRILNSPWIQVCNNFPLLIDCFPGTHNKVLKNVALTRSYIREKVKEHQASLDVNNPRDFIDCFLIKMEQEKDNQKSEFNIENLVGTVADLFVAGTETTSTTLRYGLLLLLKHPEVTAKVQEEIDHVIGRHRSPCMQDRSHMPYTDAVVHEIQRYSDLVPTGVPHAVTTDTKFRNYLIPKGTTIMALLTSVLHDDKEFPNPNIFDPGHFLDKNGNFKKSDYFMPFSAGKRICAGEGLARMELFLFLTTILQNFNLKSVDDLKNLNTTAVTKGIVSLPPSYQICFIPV

[2] = Cmax in Sprague-Dawley rat plasma at 10 mg/kg, po; type: ADME, organism-based; set-up: dose 10 mg/kg, route oral; summary of the method: as §1
[3] = Ratio of AUClast in liver to AUClast in plasma of Sprague-Dawley rat at 10 mg/kg, po; type: ADME, organism-based; conditions: liver and plasma; summary of the method: as §1
Cytochrome P450 2D6 = Cytochrome P450 2D6 (Homo sapiens, UniProt P10635); experiment: Inhibition of CYP2D6 (unknown origin); type: ADME
Cytochrome P450 2C19 = Cytochrome P450 2C19 (Homo sapiens, UniProt P33261); experiment: Inhibition of CYP2C19 (unknown origin); type: ADME
[4] = AUClast in Sprague-Dawley rat liver at 10 mg/kg, po; type: ADME, organism-based; conditions: in vivo; summary of the method: as §1
[5] = AUClast in Sprague-Dawley rat portal vein at 10 mg/kg, po; type: ADME, organism-based; set-up: dose 10 mg/kg, time 0 - last, route oral; summary of the method: as §1
[6] = molecular target: T2, Toll-like receptor 7 (Homo sapiens) (UniProt Q9NYK1); experiment: Agonist activity at human TLR7 expressed in HEK293 cells assessed as induction of receptor activation incubated for 6 hrs by NF-kappaB-luciferase reporter gene assay; type: cell-based
T2 sequence (whole entry): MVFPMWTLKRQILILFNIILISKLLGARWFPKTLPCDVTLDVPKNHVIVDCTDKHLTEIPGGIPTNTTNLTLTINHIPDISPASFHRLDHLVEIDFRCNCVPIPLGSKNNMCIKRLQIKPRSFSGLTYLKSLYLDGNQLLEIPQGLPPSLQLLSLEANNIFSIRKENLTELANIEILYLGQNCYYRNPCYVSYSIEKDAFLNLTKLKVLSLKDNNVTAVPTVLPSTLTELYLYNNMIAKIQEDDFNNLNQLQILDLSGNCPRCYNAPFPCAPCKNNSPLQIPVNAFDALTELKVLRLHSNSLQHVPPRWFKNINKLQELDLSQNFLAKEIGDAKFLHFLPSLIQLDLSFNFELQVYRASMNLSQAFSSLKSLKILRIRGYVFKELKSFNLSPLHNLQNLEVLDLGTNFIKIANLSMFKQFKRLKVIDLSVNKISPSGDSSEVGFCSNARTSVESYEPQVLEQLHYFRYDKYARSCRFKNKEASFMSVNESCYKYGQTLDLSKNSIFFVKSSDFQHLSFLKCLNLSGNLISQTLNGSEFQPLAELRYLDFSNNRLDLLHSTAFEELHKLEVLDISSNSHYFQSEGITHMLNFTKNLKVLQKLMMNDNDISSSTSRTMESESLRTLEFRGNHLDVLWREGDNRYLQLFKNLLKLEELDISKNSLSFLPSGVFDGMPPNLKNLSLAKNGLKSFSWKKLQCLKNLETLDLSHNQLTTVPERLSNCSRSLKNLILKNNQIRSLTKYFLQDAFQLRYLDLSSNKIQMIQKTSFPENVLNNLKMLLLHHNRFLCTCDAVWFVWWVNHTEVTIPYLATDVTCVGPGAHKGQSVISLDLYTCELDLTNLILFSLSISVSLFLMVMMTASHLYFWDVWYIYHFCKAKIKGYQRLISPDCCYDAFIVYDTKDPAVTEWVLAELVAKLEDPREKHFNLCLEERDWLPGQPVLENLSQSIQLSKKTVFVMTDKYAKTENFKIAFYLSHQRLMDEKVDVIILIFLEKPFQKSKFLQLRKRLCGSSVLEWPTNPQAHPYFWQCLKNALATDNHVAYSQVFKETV
Summary of the method: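 HEK293 cells transiently transfected overnight with CMV-TLR7 (wild type or dLRR2 mutant) plus NFκB-luc plasmids. Seeded at 1.67 x 10^5 cells/mL onto compound in 4% DMSO (stock), 6 h at 37°C, 5% CO2, luciferase readout. Quadruplicate dose-response. LEC is the concentration giving an effect at least two-fold above assay SD. Values averaged over independent experiments where repeated.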

[7] = Oral bioavailability in Sprague-Dawley rat at 10 mg/kg; type: ADME, organism-based; conditions: in vivo
[8] = AUClast in Sprague-Dawley rat plasma at 10 mg/kg, po; type: ADME, organism-based; set-up: dose 10 mg/kg, time 0 - last, route oral; summary of the method: as §1
[9] = molecular target: T2, Toll-like receptor 7 (Homo sapiens); experiment: Agonist activity at TLR7 in human PBMC assessed as suppression of HCV replicon replication in human HuH7 luc/neo cells harboring RNA encoding bicistronic expression construct comprising wild type HCV type 1b NS3-NS5B regions exposed to conditioned media from compound treated PBMCs by luciferase reporter gene assay; type: cell-based
Summary of the method: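 PBMCs from buffy coats of at least two donors (Ficoll), in RPMI with 10% human AB serum, 2 x 10^5 cells/well, incubated overnight with compound. Supernatant transferred onto Huh7-luc/neo replicon cells plated the day before (2.2 x 10^3/well). Luciferase read after 24 h. EC50 is the concentration applied to PBMCs giving 50% luciferase reduction. Recombinant IFN-α2a standard.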

[10] = Metabolic stability in human liver microsomes assessed as drug metabolism after 15 mins at 1 uM; type: ADME, microsome; conditions: read-out: Drug metabolism
Summary of the method: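 Compound at 1µM incubated with liver microsomes of the stated species. Percent of compound metabolized after 15 min.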

Cytochrome P450 3A4 = Cytochrome P450 3A4 (Homo sapiens, UniProt P08684); experiment: Inhibition of CYP3A4 (unknown origin); type: ADME
[11] = Metabolic stability in rat liver microsomes assessed as drug metabolism after 15 mins at 1 uM
[12] = Cmax in Sprague-Dawley rat liver at 10 mg/kg, po
Homo sapiens = organism: Homo sapiens; experiment: Selectivity index, ratio of MEC for agonist activity at human TLR8 expressed in HEK293 cells to MEC for agonist activity at human TLR7 expressed in HEK293 cells as; type: cell-based
Summary of the method: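 Ratio of TLR8 to TLR7 LEC from HEK293 NFκB-luciferase reporter assays. Cells were transiently transfected with TLR7 or TLR8 construct plus NFκB-luc and treated with compound for 6 h at 37°C. LEC is the lowest concentration with signal at least two-fold above the assay SD, from quadruplicate dose-response curves.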

Chain of Cytochrome P450 2C19 (P33261 whole entry): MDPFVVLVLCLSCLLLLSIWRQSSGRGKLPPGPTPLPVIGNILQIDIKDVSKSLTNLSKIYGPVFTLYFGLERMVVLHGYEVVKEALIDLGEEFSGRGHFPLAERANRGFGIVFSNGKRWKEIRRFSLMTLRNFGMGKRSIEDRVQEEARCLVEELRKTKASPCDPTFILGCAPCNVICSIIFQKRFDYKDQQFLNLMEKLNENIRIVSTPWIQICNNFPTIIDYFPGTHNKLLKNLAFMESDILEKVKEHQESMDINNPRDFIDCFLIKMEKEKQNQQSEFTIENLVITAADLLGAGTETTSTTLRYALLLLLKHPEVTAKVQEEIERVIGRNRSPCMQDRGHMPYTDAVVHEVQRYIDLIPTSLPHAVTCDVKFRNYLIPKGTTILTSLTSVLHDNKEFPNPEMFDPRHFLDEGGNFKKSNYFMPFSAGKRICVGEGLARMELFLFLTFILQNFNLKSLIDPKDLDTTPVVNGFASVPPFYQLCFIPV
Chain of Cytochrome P450 3A4 (P08684 whole entry): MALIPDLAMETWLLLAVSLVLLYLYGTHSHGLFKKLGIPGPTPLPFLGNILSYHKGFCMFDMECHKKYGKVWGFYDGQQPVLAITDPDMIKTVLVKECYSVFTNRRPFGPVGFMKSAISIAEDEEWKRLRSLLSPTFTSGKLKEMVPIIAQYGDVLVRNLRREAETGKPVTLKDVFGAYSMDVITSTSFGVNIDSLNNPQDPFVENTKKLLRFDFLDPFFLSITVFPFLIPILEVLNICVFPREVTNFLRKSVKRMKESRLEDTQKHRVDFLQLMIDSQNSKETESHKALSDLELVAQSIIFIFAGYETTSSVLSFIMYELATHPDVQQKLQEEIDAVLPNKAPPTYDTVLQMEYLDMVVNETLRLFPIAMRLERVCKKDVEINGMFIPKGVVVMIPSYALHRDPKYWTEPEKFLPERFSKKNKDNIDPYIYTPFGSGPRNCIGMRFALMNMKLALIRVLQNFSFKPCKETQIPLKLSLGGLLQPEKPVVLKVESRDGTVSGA
Chain of Cytochrome P450 2D6 (P10635 whole entry): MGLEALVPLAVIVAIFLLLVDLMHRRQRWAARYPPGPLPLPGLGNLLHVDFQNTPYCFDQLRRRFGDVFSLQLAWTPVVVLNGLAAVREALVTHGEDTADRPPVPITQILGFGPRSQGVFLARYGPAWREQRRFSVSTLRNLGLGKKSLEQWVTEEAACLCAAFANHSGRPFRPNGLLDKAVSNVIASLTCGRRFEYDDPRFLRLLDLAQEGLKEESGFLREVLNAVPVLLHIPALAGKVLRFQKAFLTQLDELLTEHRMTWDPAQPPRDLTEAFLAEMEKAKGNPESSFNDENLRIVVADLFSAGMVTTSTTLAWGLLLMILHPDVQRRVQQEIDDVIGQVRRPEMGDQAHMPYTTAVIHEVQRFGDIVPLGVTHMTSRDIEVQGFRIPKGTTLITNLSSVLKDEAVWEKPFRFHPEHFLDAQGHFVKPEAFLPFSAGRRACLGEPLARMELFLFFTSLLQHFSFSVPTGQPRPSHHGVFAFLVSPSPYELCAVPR

| Structure (SMILES) | Tmax [1] [min] | IC50 (Cytochrome P450 2C8) [µM] | Cmax [2] [ng/mL] | Kp [3] | IC50 (Cytochrome P450 2D6) [µM] | IC50 (Cytochrome P450 2C19) [µM] | AUClast [4] [ng·h/g] | AUC(0-t) [5] [ng·h/mL] | MEC [6] [µM] | bioavailability [7] [%] | AUC(0-t) [8] [ng·h/mL] | MEC [9] [µM] | metabolised at 0.25 h, 1 µM [10] [%] | IC50 (Cytochrome P450 3A4) [µM] | metabolised at 0.25 h, 1 µM [11] [%] | Cmax [12] [ng/g] | Ratio (Homo sapiens) |
| --- | --- | --- | --- | --- | --- | --- | --- | --- | --- | --- | --- | --- | --- | --- | --- | --- | --- |
| CCCCNc1nc(N)nc2cccc(C(=O)N(C)Cc3ccccc3)c12 | 30 | > 10 | 9 | 30 | 5.6 | > 10 | 1064 | 621 | 0.53 | 1.2 | 37 | 0.27 | 98 | 8.5 | 99 | 369 | – |
| CCCCNc1nc(N)nc2cccc(C(=O)NCc3ccccc3)c12 | – | > 10 | – | – | 6.6 | > 10 | – | – | 0.06 | – | – | 0.03 | 28 | > 10 | – | – | – |
| CCCCNc1nc(N)nc2cccc(C(=O)N[C@@H](C)c3ccccc3)c12 | 240 | > 10 | 87 | 36 | > 10 | > 10 | 15841 | 902 | 0.09 | 20 | 439 | 0.14 | 31 | > 10 | 54 | 4930 | > 250 |
| CCCCNc1nc(N)nc2cccc(OCc3ccccn3)c12 | – | > 10 | – | – | > 10 | > 10 | – | – | 0.49 | – | – | 0.043 | 60 | > 10 | – | – | – |
| CCCCNc1nc(N)nc2cccc(OCc3nccc(OC)c3OC)c12 | – | > 10 | – | – | > 10 | > 10 | – | – | 0.03 | – | – | 0.034 | 37 | 9.9 | – | – | – |
| CCCCNc1nc(N)nc2cccc(OCc3cccnc3)c12 | – | > 10 | – | – | > 10 | > 10 | – | – | 0.03 | – | – | 0.011 | 44 | 6.7 | – | – | – |
| CCCCNc1nc(N)nc2cccc(OCc3ccccc3)c12 | – | > 10 | – | – | 5.7 | > 10 | – | – | 0.16 | – | – | 0.04 | 11 | – | – | – | 10 |
| CCCCNc1nc(N)nc2ccccc12 | 30 | – | 33 | > 100 | – | – | 6450 | 1520 | 0.17 | 5.4 | 56 | – | 90 | – | 95 | 2030 | – |
| CCCCNc1nc(N)nc2cccc(C(=O)NC(C)C)c12 | – | > 10 | – | – | > 10 | > 10 | – | – | 2.05 | – | – | 0.56 | 14 | > 10 | – | – | – |
| CCCCNc1nc(N)nc2cccc(C(=O)N[C@H](C)c3ccccc3)c12 | – | > 10 | – | – | > 10 | > 10 | – | – | 2.29 | – | – | > 25 | 32 | > 10 | – | – | – |
| CCCCNc1nc(N)nc2cccc(OCc3ccccc3OC)c12 | – | > 10 | – | – | > 10 | > 10 | – | – | 0.27 | – | – | 0.33 | 48 | > 10 | – | – | 90 |
| CCCCNc1nc(N)nc2cccc(OCc3ccc(CO)cc3OC)c12 | – | > 10 | – | – | 4.4 | > 10 | – | – | 0.03 | – | – | 0.018 | 43 | > 10 | – | – | > 200 |
| CCCCNc1nc(N)nc2cccc(C(=O)NC)c12 | – | > 10 | – | – | > 10 | > 10 | – | – | 0.35 | – | – | 0.15 | 23 | > 10 | – | – | – |
